Assay outcomes deposited in PubChem by PCMD.
Yeast eIF2B = GCN4-lacZ reporter reduction in eIF2B-epsilon mutant yeast, primary screen, S. cerevisiae, eIF2B-epsilon R284H, Beta-Glo luminescence. inhibition, % at 25 µM (by protocol). 27,000 tested, 0.91% active;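 active means mutant luminescence inhibited past about 50% while wild type luminescence and mutant growth stay under set limits, limit read from the data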
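material = yeast eIF2B-epsilon R284H mutant carrying GCN4–beta-galactosidase fusion | schedule = 16 h growth with compound at 30 °C, 90 min Beta-Glo step | measured by = luminescence and A595 | compound dosing = one concentration, 25 µM, 0.25% DMSO | read-out basis = % inhibition of reporter signal and growth versus controls | buffer or medium = YPD medium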
Yeast growth tox = yeast growth toxicity, wild-type and mutant, primary screen, cytotoxicity control for eIF2B function restoration project, wild-type and eIF2Bepsilon R284H mutant, A595. 30,000 tested, 0.3% active. growth inhibition, % at 25 µM (by protocol). AID 685, 2007. S. cerevisiae wild-type growth, A595 turbidity, 16 h;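 active means mutant and wild-type yeast strains alike exhibit over 30% growth inhibition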
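Schedule: 16 h growth with compound, 30 °C. System: yeast, wild-type or eIF2Bepsilon-R284H mutant. Doses: one dose, 25 µM compound[…]. Buffer or medium: YPD. Signal: turbidity measured as absorbance at 595 nm. Read-out basis: growth inhibition (%) versus cell controls and blanks.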
Of the large screens only hits and unclear results are named; the others gave an inactive call. In the library only some 1% were active in any assay of this set; here they are far more common.

CC(Oc1ccc(C(=O)NC2CCCCC2)cc1)C(=O)O (stereo not drawn)	none (no result: Yeast eIF2B)
Cc1cccc(C(=O)Nc2cccc(C(=O)N3CCOCC3)c2)c1	none
COc1ccc(CC(=O)Nc2ccc(N3CCN(c4ccc(OC)cc4)CC3)c(C#N)c2)cc1	Yeast eIF2B 53.3
CNC(=O)Cn1nc(-c2ccc(C)c(S(=O)(=O)N(C)C)c2)c2ccccc2c1=O	Yeast eIF2B 61.6
CCC(=O)Nc1ccc(Nc2ccccc2)cc1	none
CCCC(C(=O)c1ccccc1)n1cncn1 (stereo not drawn)	none
CCCOc1ccc(N2C(=O)CC(SC(=NC)Nc3ccc(F)cc3)C2=O)cc1 (stereo not drawn)	none
Cc1ccc(NC2CC(=O)N(Cc3ccccc3)C2=O)cc1 (stereo not drawn)	none (no result: Yeast eIF2B)
CC1CC1C(=O)Nc1nc(-c2ccccc2)cs1 (stereo not drawn)	none
CC(NC(=O)CSc1nc2ccccc2c(=O)n1CCCO)c1ccccc1 (stereo not drawn)	Yeast eIF2B 53
Nc1ccccc1N1CCN(C(=O)c2ccccc2)CC1	none
Cn1ncc2c1ncn1c(-c3ccccc3Cl)nnc21	none (no result: Yeast growth tox)
CC(C)(C)C(=O)C(Cc1ccccc1Cl)n1cncn1 (stereo not drawn)	Yeast growth tox 74.4
CCC(C)(C)n1nnnc1CN(Cc1cccs1)Cc1cc2cc(OC)ccc2[nH]c1=O	Yeast eIF2B 64
CCn1c(SCC(=O)NCC(=O)Nc2ccc(F)cc2)nnc1-c1ccncc1	none
CCOC(=O)N1CCN(C(=O)c2ccc(NC(=O)CC)cc2)CC1	none
CCc1cc2cc(C)cc(C)c2nc1SCC(=O)N1CCCC1	none
Cn1c(=O)[nH]c(=O)c2c1nc(NCc1ccco1)n2CCCc1ccccc1	none
CN1CCc2nc(SCC(=O)Nc3ccc(Cl)cc3)c(C#N)cc2C1	Yeast eIF2B 61.8
COc1cc(S(=O)(=O)N(Cc2cccnc2)Cc2ccco2)ccc1-n1cnnn1	Yeast eIF2B 53
N#Cc1cc2c(nc1SCC(=O)Nc1sc3c(c1C#N)CCC3)CCCCCC2	none (no result: Yeast eIF2B)
CC(Sc1c[nH]c2ccccc12)C(=O)O (stereo not drawn)	none
O=C1C2ON(c3ccccc3)C(c3cccnc3)C2C(=O)N1Cc1ccccc1 (stereo not drawn)	none
COC(=O)c1cc(OC)c(OC)cc1NC(=O)CN1CCOCC1	none
Cc1ccc(N(CC(=O)Nc2ccc3c(c2)OCCO3)S(=O)(=O)c2c(C)n[nH]c2C)cc1	none
CC(=O)c1ccc(N2CCCCCC2)c(F)c1	none
Cc1nc(N)c(C#N)c(-c2ccccc2)c1C	none
c1ccc(Oc2nc(Oc3ccccc3)nc(N3CCOCC3)n2)cc1	none
CC(=O)Nc1ccc(NC(=O)Oc2ccccc2)cc1	none
CCOC(=O)N1CCN(C(=O)c2ccc(N3CCCC3=O)cc2)CC1	Yeast eIF2B 56
COc1ccc(OC)c(N/C(C)=C/C(=O)c2ccc(C)o2)c1	Yeast eIF2B 56.5
O=C(O)C1CC1C(=O)N1CCN(c2ccc(Cl)c(Cl)c2)CC1 (stereo not drawn)	none
O=C(Nc1cccnc1)c1ccccc1Oc1ccccc1	Yeast eIF2B 64
COc1ccccc1NC(=O)Oc1ccc(C(C)=O)cc1	none
CCOC(=O)CSc1nc2ccccc2n1CC(=O)NC(C)(C)C	none
CN1CCN(S(=O)(=O)c2ccc(NC(=O)Nc3cccc(Cl)c3)cc2)CC1	none (no result: Yeast eIF2B)
C=CCOc1ccc(CNc2nccs2)cc1	none
O=C(CCN1C(=O)COc2ccccc21)NCCC1=CCCCC1	none
CCS(=O)(=O)N1CCN(C(=O)c2ccccc2)CC1	none
CCOC(=O)Cn1c(=O)c(-c2ccccc2NCc2ccccc2)nc2ccccc21	Yeast eIF2B 57.8
Fc1ccc(Nc2nc(Oc3ccc4c(c3)OCO4)nc(N3CCOCC3)n2)c(F)c1	Yeast eIF2B 56.7
CCOC(=O)c1sc2nccc(N(C)C)c2c1N=CNOCc1c(F)cccc1Cl	none
CCOC(=O)c1ccc(N2C(=O)C=CC2=O)cc1	Yeast growth tox 90.0
CC1=CC(=O)C=C(C)C1=NOS(=O)(=O)c1ccccc1	Yeast growth tox 77 (no result: Yeast eIF2B)
COCC(=O)Nc1ccc(Nc2ccccc2)cc1	Yeast growth tox 30.6
CCOC(=O)C1(CC)NC(c2ccco2)C2C(=O)N(C)C(=O)C21 (stereo not drawn)	none
N#CC1=C(SCC(=O)c2ccc(Cl)cc2)NC2=C(C(=O)CCC2)C1c1ccco1 (stereo not drawn)	Yeast eIF2B 50.7
CCCCN(C)CCCNC(=O)c1ccc(N2CCCC2=O)cc1	none
CC(C)(C)C(=O)C(Cc1ccccc1)n1cncn1 (stereo not drawn)	Yeast growth tox 62.2
O=c1nc(N(c2ccccc2)c2ccccc2)[nH]c(=O)[nH]1	none
Cc1ccc(OCc2nnc(SCC(=O)NCc3ccco3)n2C)cc1	none
CCn1c(SCC(=O)NC(C)C)nnc1-c1cccs1	none (no result: Yeast eIF2B)
CC(=O)Oc1ccc2c(C)cc(=O)oc2c1	none
COc1ccccc1NC(=S)NNC(=O)c1ccccc1	Yeast eIF2B 58.4
CC1=CC(=O)C=C(C)C1=NOC(=O)c1cccc([N+](=O)[O-])c1	none
Cc1ccc2nc3sc(C(=O)N4CCOCC4)c(N)c3cc2c1	none (no result: Yeast eIF2B)
O=C(c1ccccc1)N1CCN(C(=O)c2ccncc2)CC1	Yeast eIF2B 50.5
COc1cc2ccccc2cc1C(=O)Nc1cccnc1	none
CCOC(=O)c1ccc(NS(=O)(=O)CC)cc1	none (no result: Yeast eIF2B)
N#C/C(=C/c1ccc(N2CCCCC2)o1)c1cccc(F)c1	none (no result: Yeast eIF2B)
CCCCCOC(=O)Cn1c(SCC(=O)Nc2ccccc2)nc2c1c(=O)[nH]c(=O)n2C	Yeast eIF2B 60
Cc1nnc2sc(-c3ccc(NC(=O)c4ccc(-c5ccc(Br)cc5)o4)cc3)nn12	none
Cc1cc(C)n(CCn2nc(C)cc2C)n1	none
CCn1nnnc1SCC(=O)c1ccc(C)cc1	none
CCOC(=O)C1CCCN(c2nc(C)nc3c2oc2ccccc23)C1 (stereo not drawn)	none
CCC(=O)NCCSc1c[nH]c2ccccc12	Yeast eIF2B 62
N#Cc1c(-c2ccc(Cl)cc2)nc2n(c1=O)CCCS2	none
Cc1cc(C)n(-c2cc(=O)n(C)c(=O)n2C)n1	Yeast eIF2B 51
O=C(c1ccc(Br)o1)N1CCCc2ccccc21	Yeast eIF2B 53.3
COc1ccc(OCC(=O)Nc2ccc(N3CCOCC3)cc2)cc1	none
Cc1cnc(NC(=O)CN(C)S(=O)(=O)c2ccc(Cl)cc2)s1	Yeast eIF2B 54
COc1ccc(-c2nnc3n2N=C(C)CS3)cc1OC	none
O=C(O)CCc1ccc(-c2ccccc2)n1NC(=O)c1sc2ccccc2c1Cl	none (no result: Yeast eIF2B)
COc1ccc(CCNC(=O)c2ccc(N3CCCC3=O)cc2)cc1OC	Yeast eIF2B 55.9
CCN=c1sc2ccccc2n1CC(O)COc1ccccc1 (stereo not drawn)	none (no result: Yeast eIF2B)
COc1ccc(Cc2nc(C(=O)Nc3ccc(F)cc3)cs2)cc1	none
CN(C)CCN1C(=O)C(O)=C(C(=O)c2ccco2)C1c1ccccc1F (stereo not drawn)	Yeast eIF2B 62.9
